Screening results from PubChem BioAssay.
CHRM5 agonist: human M5 muscarinic receptor agonists, primary screen, CHO-K1 cells, Fluo-8 calcium fluorescence; Muscarinic acetylcholine receptor M5 (Homo sapiens), P08912; CHO-K1 hM5 cells; 0% DMSO wells, 100% maximal acetylcholine response; activation, % at 3 µM; actives 0.19% (n = 360,000); AID 624037, 2012;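 active means activation above the run's mean over test compounds plus 3 SD, cut at about 23% in these data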;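 further: signal is peak over basal fluorescence ratio across the kinetic read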
CHRM5 antagonist: human M5 muscarinic receptor antagonists, primary screen, CHO cells, Fluo-8 calcium fluorescence; actives 0.59% (n = 360,000); inhibition, % at 3 µM; CHO-hM5 cells, ACh EC80; Muscarinic acetylcholine receptor M5 (Homo sapiens), P08912; AID 624040, 2012;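 active means inhibition above a per-plate cutoff, the mean of that plate's test compounds plus 3 SD, cut at about 27% in these data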
M4 PAM: human M4 muscarinic receptor positive allosteric modulators, primary screen, CHO-K1 cells, Fluo-8 calcium fluorescence. actives 0.4% (n = 360,000). Muscarinic acetylcholine receptor M4 (Homo sapiens), P08173. activation, % at 3 µM. CHO-K1 hM4/Gqi5, ACh EC20; 0% = ACh EC20, 100% = maximal ACh. AID 624126, 2012;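 active means activation above its plate's cutoff, the mean activation of sample wells plus 3 SD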
Target sequence (P08173 whole entry, looked up): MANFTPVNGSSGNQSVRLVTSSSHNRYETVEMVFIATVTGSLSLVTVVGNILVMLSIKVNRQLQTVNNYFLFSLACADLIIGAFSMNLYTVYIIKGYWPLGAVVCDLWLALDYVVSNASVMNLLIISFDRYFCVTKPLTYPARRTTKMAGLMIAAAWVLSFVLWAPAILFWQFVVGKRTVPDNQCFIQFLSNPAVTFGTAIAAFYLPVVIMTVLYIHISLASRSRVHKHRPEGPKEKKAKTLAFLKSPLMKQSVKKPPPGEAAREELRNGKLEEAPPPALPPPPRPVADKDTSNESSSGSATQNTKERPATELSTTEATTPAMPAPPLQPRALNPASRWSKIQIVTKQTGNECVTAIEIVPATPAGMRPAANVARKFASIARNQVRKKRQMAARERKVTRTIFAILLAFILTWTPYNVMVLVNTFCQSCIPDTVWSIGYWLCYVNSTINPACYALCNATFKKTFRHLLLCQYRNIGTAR
M4 antag: human M4 muscarinic receptor antagonists, primary screen, CHO cells, Fluo-8 calcium fluorescence | inhibition, % at 3 µM | AID 624125, 2012 | Muscarinic acetylcholine receptor M4 (Homo sapiens), P08173 | CHO-hM4 cells, ACh EC80 | actives 0.73% (n = 360,000);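 active means inhibition above its plate's cutoff, the mean inhibition of sample wells plus 3 SD, cut at about 27% in these data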
M5 PAM: human M5 muscarinic receptor positive allosteric modulators, primary screen, CHO-K1 cells, Fluo-8 calcium fluorescence | actives 0.3% (n = 360,000) | activation, % at 3 µM | CHO-K1 hM5, ACh EC20 PAM; 0% = ACh EC20, 100% = ACh EC100 | Muscarinic acetylcholine receptor M5 (Homo sapiens), P08912;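 active means activation above the run cutoff, the mean activation of all test compounds plus 3 SD, cut at about 18% in these data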
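Test system: CHO-K1 hM5 cells / Doses: single-point, 3 µM nominal / Times: Post-acetylcholine fluorescence recording 140 s / Technique: Fluo-8 calcium fluorescence / Measure: Max/basal fluorescence ratio as % of EC20–EC100 ACh window / Benchmarks: low control EC20 acetylcholine (0%), high control EC100 acetylcholine (100%) / Replicates: one well per compound, no replicates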
M4 ag: human M4 muscarinic receptor agonists, primary screen, CHO-K1 cells, Fluo-8 calcium fluorescence; Muscarinic acetylcholine receptor M4 (Homo sapiens), P08173; CHO-K1 hM4/Gqi5; vehicle 0%, full acetylcholine response 100%; activation, % at 3 µM; actives 0.14% (n = 360,000); AID 624127, 2012;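 active means activation above the run mean over all test wells plus 3 SD, cut at about 32% in these data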;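 further: peak over basal fluorescence ratio per well then scaled between controls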
A number is an active result; - = inactive. Rows were chosen to be rich in hits. Some 1.8% of all compounds tested hit in one or more screens of this group.

SMILES	CHRM5 agonist	CHRM5 antagonist	M4 PAM	M4 antag	M5 PAM	M4 ag
COC(=O)c1ccc(N2C(c3ccsc3)=Cc3cc4c(cc3C2CC(=O)c2ccco2)OCO4)cc1 (configuration not stated)	-	-	-	30	-	-
CN(C(=O)CSc1nc2ccc(Cl)cc2[nH]1)C1CCS(=O)(=O)C1 (configuration not stated)	-	-	-	-	23	-
O=C(Nc1ccc(Cl)cc1)C1Cc2c(-c3ccccc3)ccnc2O1 (configuration not stated)	-	-	-	-	-	-
Cc1cccnc1C1=NOC(Cc2ccccc2)C(=O)N1Cc1ccc2c(c1)OCO2 (configuration not stated)	-	-	-	-	-	-
Cc1cc(NC(=O)COc2ccc(C)c(C)c2)no1	-	-	-	-	-	-
COc1cc(NC(C)CCCN)c2ncccc2c1Oc1ccccc1 (configuration not stated)	-	-	-	-	25	-
CCN1CCN(C2=CC3=CC(=C(C#N)C#N)CCC3CC2)CC1 (configuration not stated)	222	59	-	58	-	270
Cc1cc2c(cc1C)-n1nnnc1C(N1CCN(c3ccccc3F)CC1)C(=O)N2 (configuration not stated)	-	-	-	-	-	-
Cc1ccc(NC(=O)COC(=O)CN2CCSC2=O)cc1Cl	-	-	-	-	-	-
Cc1ccc(-n2c(-c3ccccc3)c[n+]3c2CCc2ccccc2-3)c(C)c1	-	35	-	-	-	-
COc1ccc(N=Cc2oc3ccc4ccccc4c3c2O)cc1	47	-	-	-	-	-
CCN(CC(=O)Nc1c(F)cccc1F)C(=O)c1ccc2c(c1)OCCO2	-	-	37	-	-	-
COc1ccc(NC(=O)c2nc(S(=O)(=O)Cc3cccc(C)c3)ncc2Cl)c(OC)c1	-	-	-	-	-	-
CC(CN(C)C)CN1c2ccccc2CCc2ccccc21 (configuration not stated)	-	98.7	-	87.4	-	-
CCOC(=O)CN(C(=O)c1snc(C(N)=O)c1N)C(C(=O)NCCC(C)C)c1ccc(C)cc1 (configuration not stated)	-	-	-	-	-	-
N#Cc1c(Cl)nsc1NN	-	31	-	-	-	-
CCn1c(SCc2ccc(Cl)cc2)nc2nc3c(cc2c1=O)CCCC3	-	-	28	-	-	-
COc1ccc(CNC(=O)CSc2nn3c(=O)c(C(C)(C)C)nnc3s2)cc1OC	-	-	-	-	-	-
CC(C)(CN1CCN(c2ccccc2)CC1)NS(=O)(=O)c1ccccc1	-	-	-	31	-	-
CCOc1ccccc1NC(=O)c1cc(-c2ccccn2)nc2ccccc12	-	-	-	-	-	-
COc1cc(CC(=O)C(=O)O)oc(=O)c1	-	-	-	-	-	-
COc1ccc(Nc2nc(-c3ccc4c(c3)NC(=O)CO4)cs2)cc1	-	-	22	-	-	-
O=c1c(/C=C(\O)c2ccccc2)nc2ccccc2n1-c1ccccc1	-	-	-	39	-	-
CCOC(=O)C1=CC[C@@H](c2ccccc2)N(S(=O)(=O)c2ccc(C)cc2)[C@H]1C#N	-	-	-	31.5	-	-
CC(=O)Nc1ccc(-c2csc(Nc3cc(C)ccn3)n2)cc1	-	-	-	-	-	-
SMILES	CHRM5 agonist	CHRM5 antagonist	M4 PAM	M4 antag	M5 PAM	M4 ag
O=S1(=O)CC(O)C(Nc2ccccc2)C1 (configuration not stated)	-	-	26	-	42	-
O=C1NC[C@H](CCCCN2C[C@H](Cc3ccccc3)N(CCc3ccc(O)cc3)C(=O)C2=O)N(CC2CCCCC2)C1=O	-	-	-	-	-	-
NC(=O)c1nsc(C(=O)N(c2cccc(F)c2)C(C(=O)NC2CCCC2)c2ccc(O)cc2)c1N (configuration not stated)	-	-	-	-	-	-
CC1(C)C(=O)OC(c2ccccc2)C2(CCCC2)C1=O (configuration not stated)	-	-	-	-	-	-
COC(=O)[C@@]12C[C@@H](CC(=O)N3CCN(C(=O)C4CC4)CC3)C(=O)N(Cc3ccccc3)C1=CCC(C)(C)C2	-	-	-	-	-	-
CCOC(=O)C1=CCN(S(=O)(=O)c2ccccc2C)C1c1ccc(C)cc1 (configuration not stated)	-	-	-	-	-	-
C/C(=N/NC(=O)CNC(=O)c1ccccc1)c1ccc(C)cc1	-	-	-	-	-	-
CC(C)CNC(=O)C1(C)CCCN1C(=O)c1csnn1 (configuration not stated)	-	-	-	-	-	-
CN(C)CCCN1c2ccccc2Sc2ccc3ccccc3c21	-	55.4	-	26.8	-	-
CC(C)(C)N1C(=O)c2ccccc2NC(=O)C1C(=O)NCCc1ccccc1 (configuration not stated)	-	-	-	-	-	-
NC(=O)c1ccnc2c(O)cccc12	-	-	-	-	-	-
CC1=CC(C)C(/C=N/N=C(N)N)C(C)C1 (configuration not stated)	-	-	-	-	21	-
CC1=CC(C)(C)NC(=S)N1c1ccccc1C	-	-	-	-	-	-
O=C(NN=Cc1c(O)ccc2ccccc12)c1ccc2c(c1)OCO2	-	-	23.0	-	-	-
CN1CCN(C2=Cc3ccccc3Sc3cc(F)c(Cl)cc32)CC1	-	-	-	28.7	-	-
Cn1ncc(Br)c1NC(=O)Nc1ccc(OC(F)(F)F)cc1	-	27	-	-	-	-
CCOC(=O)[C@]12CCCC=C1N(Cc1cccc3ccccc13)C(=O)[C@H](CC(=O)N1CCCCC1)C2	-	-	-	-	-	-
N#CNC(=Nc1cccc(C(F)(F)F)c1)SCc1ccc(C(=O)O)cc1	-	-	-	38.4	-	-
COc1ccc(CCn2c(NN=C3CCCCC3)nc3c2c(=O)[nH]c(=O)n3C)cc1	-	-	14	-	-	-
